Laboratory results published in ChEMBL document CHEMBL2390875, “Synthesis and pharmacological investigation of new N-hydroxyalkyl-2-aminophenothiazines exhibiting marked MDR inhibitory effect” (Bioorg Med Chem, 2013).
Active and inactive are the calls of the source. No cut-off for these calls is given here.

The compounds below were run on Hepatocyte (assay: Inhibition of p-gp in Wistar rat primary hepatocytes assessed as inhibition of rhodamine 123 efflux at 10 uM after 3 hrs).
Type: cell-based
Method in brief: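 Collagenase-perfused male Wistar rat hepatocytes plated on collagen and cultured 4 days in supplemented Williams Medium E. Cells preloaded 30 min with 5 µM RH123, then exposed 3 h to compound or 0.1% DMSO vehicle. Cells washed with ice-cold HBSS and lysed in 0.5% Triton X100. Intracellular RH123 read by fluorescence at 519/538 nm. Mean ± SD from three isolations, four wells per condition, Student's t-test.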
For `COc1ccc(-n2nnc(CCC(O)CN3c4ccccc4[S+]([O-])c4ccc(N5CCOCC5)cc43)n2)cc1` (stereo not drawn), the inhibition was “Active”. `COc1ccc(-n2nnc(CCC(O)CN3c4ccccc4S(=O)(=O)c4ccc(N5CCOCC5)cc43)n2)cc1` (stereo not drawn) was tested, and the inhibition was “Active”. With `COc1ccc(-n2nnc(/C=C\C=C\N3c4ccccc4Sc4ccc(Cl)cc43)n2)cc1` the inhibition was “Active”. `COc1ccc(-n2nnc(CCC(O)CN3c4ccccc4Sc4ccc(C(F)(F)F)cc43)n2)cc1` (stereo not drawn) was tested, and the inhibition was “Active”. In the case of `COc1ccc(-n2nnc(CCC(O)CN3c4ccccc4Sc4ccc(NC(C)=O)cc43)n2)cc1` (stereo not drawn), the inhibition is reported as “Active”. In the case of `COc1ccc(-n2nnc(CCC(O)CN3c4ccccc4Sc4ccccc43)n2)cc1` (stereo not drawn), the inhibition is reported as “Active”. `CCN(CC)c1ccc2c(c1)N(CC(O)CCc1nnn(-c3ccc(OC)cc3)n1)c1ccccc1S2` (racemic) was tested, and the inhibition was “Active”. `COc1ccc(-n2nnc(CCC(O)CN3c4ccccc4Sc4ccc(N5CCN(C)CC5)cc43)n2)cc1` (racemic) was tested, and the inhibition was “Active”. In the case of `COc1ccc(-n2nnc(CCC(O)CN3c4ccccc4Sc4ccc(N5CCOCC5)cc43)n2)cc1` (racemic) [listing 1 of 2 here], the inhibition is reported as “Active”. `COc1ccc(-n2nnc(CCC(O)CN3c4ccccc4Sc4ccc(N5CCN(C)CC5)cc43)n2)cc1` (single isomer, unassigned; (+)) was tested, and the inhibition was “Active”. For `COc1ccc(-n2nnc(CCC(O)CN3c4ccccc4Sc4ccc(N5CCN(C)CC5)cc43)n2)cc1` (single isomer, unassigned; (-)), the inhibition was “Active”. `COc1ccc(-n2nnc(CCC(O)CN3c4ccccc4Sc4ccc(N5CCOCC5)cc43)n2)cc1` (single isomer, unassigned; (-)) was tested, and the inhibition was “Active”. With `COc1ccc(-n2nnc(CCC(O)CN3c4ccccc4Sc4ccc(N5CCOCC5)cc43)n2)cc1` (stereo in doubt; (+)-3h) the inhibition was “Active”.

Each compound was assayed on Hepatocyte (assay: Cytotoxicity against Wistar rat primary hepatocytes assessed as change in cell viability at 10 uM after 3 hrs by MTT assay).
Type: cell-based
Method in brief: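 Primary hepatocytes from male Wistar rats (200-250 g), cultured as a monolayer, exposed 3 h to compound or vehicle (control), washed, then incubated with 1 mg/mL MTT for 2 h. Cells lysed in DMSO and absorbance read at 570 nm. Viability expressed as % of control.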
`COc1ccc(-n2nnc(CCC(O)CN3c4ccccc4Sc4ccc(NCCN5CCOCC5)cc43)n2)cc1` (stereo not drawn) was tested, and the Activity was “Non-toxic”. In the case of `COc1ccc(-n2nnc(CCC(O)CN3c4ccccc4[S+]([O-])c4ccc(N5CCOCC5)cc43)n2)cc1` (stereo not drawn), the Activity is reported as “Non-toxic”. With `COc1ccc(-n2nnc(CCC(O)CN3c4ccccc4S(=O)(=O)c4ccc(N5CCOCC5)cc43)n2)cc1` (stereo not drawn) the Activity was “Non-toxic”. For `CCN(CC)c1ccc2c(c1)N(CC(O)CCc1nnn(-c3ccc(OC)cc3)n1)c1ccccc1S2` (racemic), the Activity was “Non-toxic”. For `COc1ccc(-n2nnc(CCC(O)CN3c4ccccc4Sc4ccc(N5CCOCC5)cc43)n2)cc1` (racemic) [listing 2 of 2 here], the Activity was “Non-toxic”.
